Experimental data gathered from unrelated publications.
Lines come from different studies, so protocols differ.
Cell line: DU-145
Observed: cell growth or viability

| SMILES | technique | time | IC50 |
| --- | --- | --- | --- |
| C[C@H]1O[C@@H](n2cc(F)c(=O)[nH]c2=O)[C@H](O)[C@@H]1O | CCK-8 | 48 h | > 50 µM |
| Cn1cc(C(c2ccc(C(=O)O)cc2)c2cn(C)c3ccccc23)c2ccccc21 | MTT | 48 h | > 100 µM |
| Cc1cc(=O)[nH]c(=O)n1Cc1cn(-c2c3ccccc3nc3ccccc23)nn1 | MTT |  | 26.1 µM |
| CC(C)n1cc(C(c2ccc(/C=C/C(=O)O)s2)c2cn(C(C)C)c3ccccc23)c2ccccc21 | MTT | 48 h | 52 µM |
| C[C@@H]1C[C@H](c2ccc(Br)cc2)c2c(cc3ccccn23)C(=O)O1 (racemic) | resazurin | 72 h | 34.4 µM |
| O=C(O)C(c1c[nH]c2ccccc12)c1c[nH]c2ccccc12 | MTT | 48 h | > 100 µM |
| c1csc([I+]c2cccs2)c1 | trypan blue | 48 h | ~3.5 µM |
| CC(C)C[C@H](NC(=O)[C@H](Cc1ccccc1)NC(=O)c1cnccn1)B(O)O | ATP luminescence |  | 0.017 µM |
| Cc1ccc2[nH]cc(C(c3ccc(/C=C/C(=O)O)s3)c3c[nH]c4ccc(C)cc34)c2c1 | MTT | 48 h | > 100 µM |
| C[C@@H]1C[C@H](c2ccccc2)c2c(cc3ccccn23)C(=O)O1 (racemic) | resazurin | 72 h | > 100 µM |
| C[C@H]1[C@@H](O)O[C@@H]2O[C@@]3(C)CC[C@H]4[C@H](C)CC[C@@H]1[C@@]24OO3 | CCK-8 | 48 h | > 50 µM |
| O=C(O)/C=C/c1cccc(C(c2c[nH]c3ccccc23)c2c[nH]c3ccccc23)c1 | MTT | 48 h | > 100 µM |
| COc1cccc2c1C(=O)c1c(O)c3c(c(O)c1C2=O)C[C@@](O)(C(=O)CO)C[C@@H]3O[C@H]1C[C@H](N)[C@H](O)[C@H](C)O1 | resazurin | 72 h | 0.095 µM |
| Cc1ccc(S(=O)(=O)OCC(=O)Nc2ccc(C(=O)O)c(O)c2)cc1 |  |  | 75 µM |
| C[C@@H]1C[C@H](c2cccc(Cl)c2)c2c(cc3ccccn23)C(=O)O1 (racemic) | resazurin | 72 h | 54.7 µM |
| CCc1c2c(nc3ccc(OC(=O)N4CCC(N5CCCCC5)CC4)cc13)-c1cc3c(c(=O)n1C2)COC(=O)[C@]3(O)CC | SRB | 72 h | 9.3 µM |
| COC1=CC(=O)N(C(=O)[C@@H](CCC(Cl)(Cl)Cl)NC(=O)C(C)(C)C)[C@@H]1CCC(Cl)(Cl)Cl | resazurin | 72 h | 20 µM |
| COc1cc([C@@H]2C[C@@H](C)OC(=O)c3cc4ccccn4c32)cc(OC)c1OC (racemic) | resazurin | 72 h | > 100 µM |
| Cc1cccc2c(C(c3ccc(/C=C/C(=O)O)s3)c3c[nH]c4c(C)cccc34)c[nH]c12 | MTT | 48 h | 64 µM |
| O=c1ccn(Cc2cn(-c3c4ccccc4nc4ccccc34)nn2)c(=O)[nH]1 | MTT |  | 59.3 µM |
| C[C@@H]1C[C@@H](c2cccc(F)c2)c2c(cc3ccccn23)C(=O)O1 (racemic) | resazurin | 72 h | > 100 µM |
| FC(F)(F)c1ccc(C(c2c[nH]c3ccccc23)c2c[nH]c3ccccc23)cc1 | MTT | 48 h | 47 µM |
